Results as given in ChEMBL document CHEMBL1142303, “Imidazo[2,1-b]thiazole system: a scaffold endowing dihydropyridines with selective cardiodepressant activity” (J Med Chem, 2008).
Calls of active or inactive are those of the source. No cut-off for these calls is given here.

Columns and labels:
[1] = Inotropic activity at L type calcium channel in guinea pig left atrium assessed as decrease in tension; type: tissue-based; conditions: Cavia porcellus, Cardiac atrium
Method in brief: (§1)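 Guinea-pig atria: left atrium driven at 1 Hz for inotropy, spontaneously beating right atrium for chronotropy. Increasing cumulative doses, readout is percent decrease. EC50 (inotropic) and EC30 (chronotropic) by Litchfield–Wilcoxon probit analysis on log concentration–response curves, n = 6–7. Not calculated when the maximum effect was below 50%.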

Cavia porcellus [2] = organism: Cavia porcellus; assay: Inotropic activity at L type calcium channel in guinea pig left atrium assessed as decrease in tension at 5 uM relative to control; type: tissue-based; design: scale not given: the % may be the effect or the level left; conditions: Cardiac atrium
Cavia porcellus [3] = organism: Cavia porcellus; assay: Activity at L type calcium channel in K+ depolarized guinea pig aortic strip assessed as inhibition of calcium induced contraction at 10 uM; type: tissue-based; design: scale not given: the % may be the effect or the level left; conditions: Aorta
Method in brief: (§2)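 Guinea-pig aortic strips depolarized with 80 mM K+. Drugs added cumulatively. Readout is percent inhibition of calcium-induced contraction, n = 5–6. Control versus treated values tested at each concentration by Student's t-test, P < 0.05.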

Cavia porcellus [4] = organism: Cavia porcellus; assay: Chronotropic activity at L type calcium channel in guinea pig right atrium assessed as decrease in spontaneous beating at 5 uM relative to control; type: tissue-based; design: scale not given: the % may be the effect or the level left; conditions: Cardiac atrium
Cavia porcellus [5] = organism: Cavia porcellus; assay: Chronotropic activity at L type calcium channel in guinea pig right atrium assessed as decrease in spontaneous beating at 10 uM relative to control; type: tissue-based; design: scale not given: the % may be the effect or the level left; conditions: Cardiac atrium
Cavia porcellus [6] = organism: Cavia porcellus; assay: Inotropic activity at L type calcium channel in guinea pig left atrium assessed as decrease in tension at 1 uM relative to control; type: tissue-based; design: scale not given: the % may be the effect or the level left; conditions: Cardiac atrium
Cavia porcellus [7] = organism: Cavia porcellus; assay: Activity at L type calcium channel in K+ depolarized guinea pig aortic strip assessed as inhibition of calcium induced contraction at 50 uM; type: tissue-based; design: scale not given: the % may be the effect or the level left; conditions: Aorta; method in brief: as §2
Cavia porcellus [8] = organism: Cavia porcellus; assay: Inotropic activity at L type calcium channel in guinea pig left atrium assessed as decrease in tension at 50 uM relative to control; type: tissue-based; design: scale not given: the % may be the effect or the level left; conditions: Cardiac atrium
Cavia porcellus [9] = organism: Cavia porcellus; assay: Activity at L type calcium channel in K+ depolarized guinea pig aortic strip assessed as inhibition of calcium induced contraction at 100 uM; type: tissue-based; design: scale not given: the % may be the effect or the level left; conditions: Aorta; method in brief: as §2
Cavia porcellus [10] = organism: Cavia porcellus; assay: Chronotropic activity at L type calcium channel in guinea pig right atrium assessed as decrease in spontaneous beating; type: tissue-based; conditions: Cardiac atrium; method in brief: as §1
[11] = Activity at L type calcium channel in K+ depolarized guinea pig longitudinal smooth muscle assessed as inhibition of calcium induced contraction; design: species or system Cavia porcellus
Cavia porcellus [12] = organism: Cavia porcellus; assay: Inotropic activity at L type calcium channel in guinea pig left atrium assessed as decrease in tension at 100 uM relative to control; type: tissue-based; design: scale not given: the % may be the effect or the level left; conditions: Cardiac atrium
Cavia porcellus [13] = organism: Cavia porcellus; assay: Activity at L type calcium channel in K+ depolarized guinea pig longitudinal smooth muscle assessed as inhibition of calcium induced contraction at 0.1 uM; design: scale not given: the % may be the effect or the level left
Cavia porcellus [14] = organism: Cavia porcellus; assay: Activity at L type calcium channel in K+ depolarized guinea pig longitudinal smooth muscle assessed as inhibition of calcium induced contraction at 1 uM; design: scale not given: the % may be the effect or the level left
HEK293 = assay: Displacement of (+)-[5-methyl-3H][…] from L type calcium channel Cav1.2b in rabbit expressed in HEK293 cells; type: cell-based; conditions: Oryctolagus cuniculus
Method in brief: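 Intact HEK-293 cells transfected with rabbit Cav1.2a (α1C-a) or Cav1.2b (α1C-b) plasmid, labelled with (+)-[5-methyl-3H]PN200-110. Nonspecific binding about 10–20% of total. IC50 is mean ± S.E.M. of three independent experiments.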

[15] = Displacement of (+)-[5-methyl-3H][…] from L type calcium channel in guinea pig heart ventricles; design: species or system Cavia porcellus
Method in brief: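 Guinea-pig ventricular membranes incubated with 0.5 nM (+)-[5-methyl-3H]PN200-110 and test compounds at 0.1–50 µM in a competitive radioligand assay. Ki and IC50 reported as mean ± S.E.M. Student's t-test, significance P < 0.001.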

Cavia porcellus [16] = organism: Cavia porcellus; assay: Chronotropic activity at L type calcium channel in guinea pig right atrium assessed as decrease in spontaneous beating at 100 uM relative to control; type: tissue-based; design: scale not given: the % may be the effect or the level left; conditions: Cardiac atrium
Cavia porcellus [17] = organism: Cavia porcellus; assay: Activity at L type calcium channel in K+ depolarized guinea pig longitudinal smooth muscle assessed as inhibition of calcium induced contraction at 10 uM; design: scale not given: the % may be the effect or the level left
Cavia porcellus [18] = organism: Cavia porcellus; assay: Chronotropic activity at L type calcium channel in guinea pig right atrium assessed as decrease in spontaneous beating at 50 uM relative to control; type: tissue-based; design: scale not given: the % may be the effect or the level left; conditions: Cardiac atrium
Cavia porcellus [19] = organism: Cavia porcellus; assay: Activity at L type calcium channel in K+ depolarized guinea pig longitudinal smooth muscle assessed as inhibition of calcium induced contraction at 100 uM; design: scale not given: the % may be the effect or the level left
Cavia porcellus [20] = organism: Cavia porcellus; assay: Activity at L type calcium channel in K+ depolarized guinea pig longitudinal smooth muscle assessed as inhibition of calcium induced contraction at 5 uM; design: scale not given: the % may be the effect or the level left
Cavia porcellus [21] = organism: Cavia porcellus; assay: Inotropic activity at L type calcium channel in guinea pig left atrium assessed as decrease in tension at 10 uM relative to control; type: tissue-based; design: scale not given: the % may be the effect or the level left; conditions: Cardiac atrium

Row | Compound | EC50 [1] [nM] | IC50 [11] [nM] | Activity (Cavia porcellus [4]) [%] | Activity (Cavia porcellus [5]) [%] | Activity (Cavia porcellus [9]) [%] | EC30 (Cavia porcellus [10]) [nM] | Activity (Cavia porcellus [12]) [%] | further results
1 | COC(=O)C1=C(C)NC(C)=C(C(=O)OC)C1c1c(-c2cccc(OC(F)(F)F)c2)nc2sccn12 | 830 | – | 69 | – | 26 | 1180 | – | Activity (Cavia porcellus [8]): 86%
2 | COC(=O)C1=C(C)NC(C)=C(C(=O)OC)C1c1c(-c2cccc(OC)c2)nc2sccn12 | 1900 | 83 | 94 | – | – | 550 | 90 | Activity (Cavia porcellus [3]): 48%; Activity (Cavia porcellus [13]): 51%
3 | COC(=O)C1=C(C)NC(C)=C(C(=O)OC)C1c1c(-c2ccccc2)nc2scc(C)n12 | 830 | – | 88 | – | – | 640 | 59 | Activity (Cavia porcellus [7]): 30%
4 | COC(=O)C1=C(C)NC(C)=C(C(=O)OC)C1c1c(-c2c(OC)ccc(OC)c2[N+](=O)[O-])nc2sc(Cl)cn12 | – | – | – | – | 32 | 11200 | – | Activity (Cavia porcellus [16]): 64%; Activity (Cavia porcellus [6]): 42%
5 | COC(=O)C1=C(C)NC(C)=C(C(=O)OC)C1c1c(-c2cc(OC)ccc2OC)nc2sc(Cl)cn12 | 900 | – | – | – | 11 | 360 | 55 | Activity (Cavia porcellus [16]): 84%
6 | COC(=O)C1=C(C)NC(C)=C(C(=O)OC)C1c1c(-c2cc(OC)ccc2OC)nc2sc(C)cn12 | 1430 | – | – | 58 | 15 | 1360 | – | Activity (Cavia porcellus [8]): 78%
7 | COC(=O)C1=C(C)NC(C)=C(C(=O)OC)C1c1c(-c2ccc(OC)c(OC)c2)nc2sccn12 | 2640 | – | – | – | – | 1440 | 61 | Activity (Cavia porcellus [18]): 80%; Activity (Cavia porcellus [7]): 15%
8 | COC(=O)C1=C(C)NC(C)=C(C(=O)OC)C1c1c(-c2ccccc2)nc2sc(C)c(C)n12 | 590 | – | 94 | – | 12 | 330 | 76 | –
9 | COC(=O)C1=C(C)NC(C)=C(C(=O)OC)C1c1c(-c2c(OC)ccc(OC)c2[N+](=O)[O-])nc2sccn12 | 360 | 11000 | – | – | 17 | – | – | Activity (Cavia porcellus [19]): 86%; Activity (Cavia porcellus [21]): 71%; Activity (Cavia porcellus [16]): 12%

Now from value to compound, other results behind:

Row | EC50 [1] [nM] | IC50 [11] [nM] | Compound | Activity (Cavia porcellus [4]) [%] | Activity (Cavia porcellus [5]) [%] | Activity (Cavia porcellus [9]) [%] | EC30 (Cavia porcellus [10]) [nM] | Activity (Cavia porcellus [12]) [%] | further results
10 | 81 | – | COC(=O)C1=C(C)NC(C)=C(C(=O)OC)C1c1c(Cl)nc2sc(C)c(C)n12 | 29 | – | – | – | – | Activity (Cavia porcellus [2]): 73%; Activity (Cavia porcellus [3]): 29%
11 | 103 | – | COC(=O)C1=C(C)NC(C)=C(C(=O)OC)C1c1c(Cl)nc2scc(C)n12 | – | 39 | – | – | – | Activity (Cavia porcellus [6]): 79%; Activity (Cavia porcellus [7]): 47%
12 | 26 | 240 | COC(=O)C1=C(C)NC(C)=C(C(=O)OC)C1c1c(-c2cc(OC)c([N+](=O)[O-])cc2OC)nc2sc(C)cn12 | – | 87 | 32 | 2110 | – | Activity (Cavia porcellus [14]): 94%; Activity (Cavia porcellus [2]): 75%; Activity (HEK293): inactive; Log Ki [15]: < -5
13 | 93 | 1660 | COC(=O)C1=C(C)NC(C)=C(C(=O)OC)C1c1c(-c2ccccc2C(F)(F)F)nc2sccn12 | – | 25 | 24 | – | – | Activity (Cavia porcellus [17]): 92%; Activity (Cavia porcellus [6]): 56%
14 | 39 | 12800 | CCCc1cn2c(C3C(C(=O)OC)=C(C)NC(C)=C3C(=O)OC)c(-c3c(OC)ccc(OC)c3[N+](=O)[O-])nc2s1 | 25 | – | 5 | – | – | Activity (Cavia porcellus [19]): 89%; Activity (Cavia porcellus [8]): 55%
15 | 75 | 1950 | COC(=O)C1=C(C)NC(C)=C(C(=O)OC)C1c1c(-c2ccccc2OC(F)(F)F)nc2sccn12 | – | 47 | 47 | – | – | Activity (Cavia porcellus [2]): 67%; Activity (Cavia porcellus [20]): 81%; Log Ki [15]: -6.8
